Data: ChEMBL document CHEMBL3734757, “Discovery of novel quinoline-based mTOR inhibitors via introducing intra-molecular hydrogen bonding scaffold (iMHBS): The design, synthesis and biological evaluation” (Bioorg Med Chem, 2015)
Calls of active or inactive are those of the source. The rule behind the calls is not given here.

Experiments:
[1] = target: Serine/threonine-protein kinase mTOR (Homo sapiens, UniProt P42345); assay: Inhibition of mTOR (unknown origin) using ULight-4E-BP1 peptide as substrate after 1 hr by lance ultra assay
[2] = target: T1, Phosphatidylinositol 4,5-bisphosphate 3-kinase catalytic subunit alpha isoform (Homo sapiens, UniProt P42336); assay: Inhibition of PI3Kalpha (unknown origin) after 1 hr by Kinase-Glo Luminescent assay
T1 sequence (P42336 whole entry, canonical isoform): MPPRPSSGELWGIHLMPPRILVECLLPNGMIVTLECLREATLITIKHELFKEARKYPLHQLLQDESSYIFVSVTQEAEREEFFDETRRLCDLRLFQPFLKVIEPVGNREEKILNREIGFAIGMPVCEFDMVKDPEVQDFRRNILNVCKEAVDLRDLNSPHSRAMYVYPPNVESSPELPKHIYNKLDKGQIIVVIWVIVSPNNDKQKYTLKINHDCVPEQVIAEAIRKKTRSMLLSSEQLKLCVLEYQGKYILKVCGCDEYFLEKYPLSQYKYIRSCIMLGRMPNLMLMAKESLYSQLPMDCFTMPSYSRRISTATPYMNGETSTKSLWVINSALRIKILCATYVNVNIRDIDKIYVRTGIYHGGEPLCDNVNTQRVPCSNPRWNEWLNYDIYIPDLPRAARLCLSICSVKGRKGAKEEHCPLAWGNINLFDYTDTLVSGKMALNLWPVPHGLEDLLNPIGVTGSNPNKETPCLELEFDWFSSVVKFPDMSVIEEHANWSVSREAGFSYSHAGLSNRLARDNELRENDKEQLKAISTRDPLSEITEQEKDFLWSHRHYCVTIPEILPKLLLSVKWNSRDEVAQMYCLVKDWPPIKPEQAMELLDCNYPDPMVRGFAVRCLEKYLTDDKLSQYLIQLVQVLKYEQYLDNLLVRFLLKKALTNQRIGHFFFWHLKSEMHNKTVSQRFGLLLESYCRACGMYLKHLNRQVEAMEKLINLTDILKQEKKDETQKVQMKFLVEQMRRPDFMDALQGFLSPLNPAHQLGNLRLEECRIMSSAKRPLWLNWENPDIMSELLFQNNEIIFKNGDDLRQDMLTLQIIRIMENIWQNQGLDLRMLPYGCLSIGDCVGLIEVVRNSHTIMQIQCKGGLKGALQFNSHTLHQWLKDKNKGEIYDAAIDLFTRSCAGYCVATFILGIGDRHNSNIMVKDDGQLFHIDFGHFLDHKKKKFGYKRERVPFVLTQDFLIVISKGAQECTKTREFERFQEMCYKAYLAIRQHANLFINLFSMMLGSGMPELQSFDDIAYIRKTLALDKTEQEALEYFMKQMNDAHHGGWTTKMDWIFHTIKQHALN

[3] = target: T2, Phosphatidylinositol 4,5-bisphosphate 3-kinase catalytic subunit beta isoform (Homo sapiens, UniProt P42338); assay: Inhibition of PI3Kbeta (unknown origin) after 1 hr by ADP-Glo Luminescent assay
How it was run: (§1)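 Purchased PI3Kβ reaction run 1 h at room temperature. An aliquot was moved to a new plate and stopped with an equal volume of ADP-Glo reagent, equilibrated 40 min. Kinase detection reagent added, shaken 1 min, equilibrated 60 min, then luminescence read. Inhibition relative to DMSO (max) and no-enzyme (min) controls; IC50 from four-parameter Hill fit.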
Target sequence in this assay (P42338 whole entry, canonical isoform): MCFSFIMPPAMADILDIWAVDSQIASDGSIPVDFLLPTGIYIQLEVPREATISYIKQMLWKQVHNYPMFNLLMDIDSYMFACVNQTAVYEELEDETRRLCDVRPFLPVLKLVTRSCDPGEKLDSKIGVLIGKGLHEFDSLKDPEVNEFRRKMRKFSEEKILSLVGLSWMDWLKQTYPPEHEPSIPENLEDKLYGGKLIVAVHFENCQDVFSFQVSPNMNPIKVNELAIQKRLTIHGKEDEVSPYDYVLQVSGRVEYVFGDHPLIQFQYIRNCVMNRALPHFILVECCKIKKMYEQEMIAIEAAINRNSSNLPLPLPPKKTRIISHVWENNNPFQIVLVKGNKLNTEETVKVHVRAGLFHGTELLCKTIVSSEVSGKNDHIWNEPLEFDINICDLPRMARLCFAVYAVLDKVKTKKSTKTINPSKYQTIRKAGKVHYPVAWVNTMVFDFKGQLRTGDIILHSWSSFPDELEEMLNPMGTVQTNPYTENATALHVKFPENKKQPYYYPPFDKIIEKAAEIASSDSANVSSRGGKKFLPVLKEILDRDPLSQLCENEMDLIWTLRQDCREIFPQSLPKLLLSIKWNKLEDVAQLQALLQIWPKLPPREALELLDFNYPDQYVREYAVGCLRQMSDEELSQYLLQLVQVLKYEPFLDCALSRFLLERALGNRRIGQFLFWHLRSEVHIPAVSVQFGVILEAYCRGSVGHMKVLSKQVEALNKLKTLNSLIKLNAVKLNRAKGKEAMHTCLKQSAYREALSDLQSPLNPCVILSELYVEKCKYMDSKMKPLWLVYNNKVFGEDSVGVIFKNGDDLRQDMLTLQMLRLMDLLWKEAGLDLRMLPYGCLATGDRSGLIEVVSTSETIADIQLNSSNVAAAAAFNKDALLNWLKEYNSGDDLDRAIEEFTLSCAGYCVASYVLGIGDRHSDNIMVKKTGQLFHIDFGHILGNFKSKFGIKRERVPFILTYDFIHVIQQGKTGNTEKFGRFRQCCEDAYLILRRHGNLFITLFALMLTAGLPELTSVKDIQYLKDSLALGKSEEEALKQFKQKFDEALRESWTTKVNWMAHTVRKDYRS

[4] = target: T3, Phosphatidylinositol 4,5-bisphosphate 3-kinase catalytic subunit gamma isoform (Homo sapiens, UniProt P48736); assay: Inhibition of PI3Kgamma (unknown origin) after 1 hr by ADP-Glo Luminescent assay
Target sequence in this assay (P48736 whole entry, canonical isoform): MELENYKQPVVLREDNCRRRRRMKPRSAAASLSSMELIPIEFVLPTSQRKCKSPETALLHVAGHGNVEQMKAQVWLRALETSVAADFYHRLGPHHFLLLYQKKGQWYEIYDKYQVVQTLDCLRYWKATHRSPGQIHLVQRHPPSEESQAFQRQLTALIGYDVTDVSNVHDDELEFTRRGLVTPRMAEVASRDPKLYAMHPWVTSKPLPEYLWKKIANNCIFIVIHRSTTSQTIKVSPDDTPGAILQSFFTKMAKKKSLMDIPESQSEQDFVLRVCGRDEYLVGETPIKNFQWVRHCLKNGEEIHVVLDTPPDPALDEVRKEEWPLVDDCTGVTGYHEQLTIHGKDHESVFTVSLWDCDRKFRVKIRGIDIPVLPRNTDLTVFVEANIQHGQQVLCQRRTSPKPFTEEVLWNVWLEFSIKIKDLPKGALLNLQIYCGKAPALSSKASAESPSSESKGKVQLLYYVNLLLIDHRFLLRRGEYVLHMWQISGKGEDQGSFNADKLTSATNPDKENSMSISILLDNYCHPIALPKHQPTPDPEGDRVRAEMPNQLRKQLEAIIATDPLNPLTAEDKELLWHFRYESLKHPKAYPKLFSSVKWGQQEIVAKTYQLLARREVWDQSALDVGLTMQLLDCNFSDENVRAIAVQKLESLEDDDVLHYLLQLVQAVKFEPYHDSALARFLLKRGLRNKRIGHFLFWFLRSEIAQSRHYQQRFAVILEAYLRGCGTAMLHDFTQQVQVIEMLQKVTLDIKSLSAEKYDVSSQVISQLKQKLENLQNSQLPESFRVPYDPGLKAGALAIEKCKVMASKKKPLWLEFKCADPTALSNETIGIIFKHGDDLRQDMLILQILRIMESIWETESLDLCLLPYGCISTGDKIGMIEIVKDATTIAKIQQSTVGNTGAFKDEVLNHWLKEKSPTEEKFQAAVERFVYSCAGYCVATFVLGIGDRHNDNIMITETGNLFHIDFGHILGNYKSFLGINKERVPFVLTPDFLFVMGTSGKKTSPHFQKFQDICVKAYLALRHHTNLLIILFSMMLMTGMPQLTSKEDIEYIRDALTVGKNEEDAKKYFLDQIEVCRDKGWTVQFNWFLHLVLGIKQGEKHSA

[5] = target: T4, Phosphatidylinositol 4,5-bisphosphate 3-kinase catalytic subunit delta isoform (Homo sapiens, UniProt O00329); assay: Inhibition of PI3Kdelta (unknown origin) after 1 hr by ADP-Glo Luminescent assay
T4 sequence (O00329 whole entry): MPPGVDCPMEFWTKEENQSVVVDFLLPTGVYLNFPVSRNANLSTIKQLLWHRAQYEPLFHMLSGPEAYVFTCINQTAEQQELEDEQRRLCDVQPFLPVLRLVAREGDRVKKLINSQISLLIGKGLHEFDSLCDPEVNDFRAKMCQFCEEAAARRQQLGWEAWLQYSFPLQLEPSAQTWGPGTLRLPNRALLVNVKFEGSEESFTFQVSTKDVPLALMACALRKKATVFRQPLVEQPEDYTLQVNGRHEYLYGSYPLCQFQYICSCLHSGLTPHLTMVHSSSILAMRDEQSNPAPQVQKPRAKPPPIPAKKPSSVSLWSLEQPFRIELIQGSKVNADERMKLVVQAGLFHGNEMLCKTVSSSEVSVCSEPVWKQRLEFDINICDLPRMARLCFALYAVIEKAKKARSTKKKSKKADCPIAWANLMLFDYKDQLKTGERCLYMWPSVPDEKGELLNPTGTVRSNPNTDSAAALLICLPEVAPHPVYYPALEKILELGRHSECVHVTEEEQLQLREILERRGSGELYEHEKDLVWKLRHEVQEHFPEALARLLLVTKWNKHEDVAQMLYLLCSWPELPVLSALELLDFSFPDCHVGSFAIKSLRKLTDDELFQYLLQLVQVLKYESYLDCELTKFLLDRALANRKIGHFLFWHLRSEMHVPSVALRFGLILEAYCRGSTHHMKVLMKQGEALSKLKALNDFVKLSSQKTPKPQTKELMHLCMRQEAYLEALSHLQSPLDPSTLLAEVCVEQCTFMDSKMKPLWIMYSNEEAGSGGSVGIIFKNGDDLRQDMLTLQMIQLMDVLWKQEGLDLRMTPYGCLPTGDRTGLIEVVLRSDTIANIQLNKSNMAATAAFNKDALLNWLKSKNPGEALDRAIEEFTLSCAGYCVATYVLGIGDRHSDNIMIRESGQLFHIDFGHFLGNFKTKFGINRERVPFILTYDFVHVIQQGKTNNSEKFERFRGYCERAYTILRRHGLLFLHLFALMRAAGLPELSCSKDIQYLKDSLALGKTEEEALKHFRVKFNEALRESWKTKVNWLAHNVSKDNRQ

MCF7 [6] = assay: Inhibition of mTORC1/2 in human MCF7 cells assessed as downregulation of pAKT(Ser473) and pS6(Ser235) at 0.5 uM after 2 hrs by Western blot analysis; assay type: cell-based
cells [7] = details: Homo sapiens, HCT-116, 72 h
cells [8] = details: Homo sapiens, PC-3, 72 h
MCF7 [9] = assay: cells; details: Homo sapiens, MCF7, 72 h
MCF7 [10] = assay: Inhibition of mTORC2 in human MCF7 cells assessed as downregulation of pAKT(Ser473) at 0.1 uM after 2 hrs by Western blot analysis
MCF7 [11] = assay: Inhibition of mTORC2 in human MCF7 cells assessed as downregulation of pAKT(Ser473) at 0.5 uM after 2 hrs by Western blot analysis; assay type: cell-based
mTORC1 (Homo sapiens) = mTORC1 (Homo sapiens) (UniProt P42345+Q8N122+Q9BVC4); details: MCF7, 0.5 uM
Sequence of mTORC1 (Homo sapiens) (Q8N122 whole entry, looked up, other chains not shown, canonical isoform): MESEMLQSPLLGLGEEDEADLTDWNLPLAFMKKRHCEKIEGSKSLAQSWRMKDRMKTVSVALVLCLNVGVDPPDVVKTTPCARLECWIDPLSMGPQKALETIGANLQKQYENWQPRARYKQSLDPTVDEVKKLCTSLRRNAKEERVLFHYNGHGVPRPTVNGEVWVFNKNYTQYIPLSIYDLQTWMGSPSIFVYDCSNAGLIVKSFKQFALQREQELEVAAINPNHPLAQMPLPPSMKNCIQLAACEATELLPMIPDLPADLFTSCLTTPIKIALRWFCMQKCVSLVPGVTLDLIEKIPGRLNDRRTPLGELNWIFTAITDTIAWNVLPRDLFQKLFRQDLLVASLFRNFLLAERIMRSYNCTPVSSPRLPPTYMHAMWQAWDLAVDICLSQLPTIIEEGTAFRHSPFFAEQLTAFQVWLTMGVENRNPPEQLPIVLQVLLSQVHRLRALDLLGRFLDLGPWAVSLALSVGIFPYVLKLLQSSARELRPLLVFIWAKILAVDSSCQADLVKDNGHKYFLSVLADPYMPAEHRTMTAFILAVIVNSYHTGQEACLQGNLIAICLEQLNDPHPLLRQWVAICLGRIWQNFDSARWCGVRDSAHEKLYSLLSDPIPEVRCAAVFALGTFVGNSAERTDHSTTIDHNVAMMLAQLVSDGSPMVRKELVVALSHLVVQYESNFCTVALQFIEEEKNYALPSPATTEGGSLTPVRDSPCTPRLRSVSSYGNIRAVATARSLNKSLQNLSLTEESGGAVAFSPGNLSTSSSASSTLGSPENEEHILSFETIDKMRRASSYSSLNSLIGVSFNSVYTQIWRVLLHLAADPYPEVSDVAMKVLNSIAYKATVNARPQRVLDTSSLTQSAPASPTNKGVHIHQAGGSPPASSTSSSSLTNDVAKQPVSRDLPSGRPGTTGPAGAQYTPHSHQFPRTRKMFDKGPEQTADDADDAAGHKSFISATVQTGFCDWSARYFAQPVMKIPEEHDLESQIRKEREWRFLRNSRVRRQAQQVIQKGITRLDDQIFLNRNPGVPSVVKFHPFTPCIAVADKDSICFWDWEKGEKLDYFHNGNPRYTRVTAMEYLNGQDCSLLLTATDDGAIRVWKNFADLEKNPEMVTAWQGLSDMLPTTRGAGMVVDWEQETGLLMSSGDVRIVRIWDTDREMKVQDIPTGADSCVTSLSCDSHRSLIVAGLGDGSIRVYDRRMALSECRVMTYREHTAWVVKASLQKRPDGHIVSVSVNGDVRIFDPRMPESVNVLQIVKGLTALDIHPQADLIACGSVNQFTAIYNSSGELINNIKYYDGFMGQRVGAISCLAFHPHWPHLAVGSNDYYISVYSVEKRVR
Sequence of mTORC1 (Homo sapiens) (Q9BVC4 whole entry, looked up, other chains not shown, canonical isoform): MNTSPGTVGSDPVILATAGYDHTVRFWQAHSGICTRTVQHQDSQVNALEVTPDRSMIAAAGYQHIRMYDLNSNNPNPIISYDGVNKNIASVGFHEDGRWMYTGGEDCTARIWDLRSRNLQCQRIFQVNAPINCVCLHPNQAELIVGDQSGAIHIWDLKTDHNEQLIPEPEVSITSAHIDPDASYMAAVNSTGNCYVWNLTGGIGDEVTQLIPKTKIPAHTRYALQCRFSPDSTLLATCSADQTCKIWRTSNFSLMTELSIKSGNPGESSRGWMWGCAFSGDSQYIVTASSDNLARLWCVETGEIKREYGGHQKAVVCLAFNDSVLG

[12] = target: T1, Phosphatidylinositol 4,5-bisphosphate 3-kinase catalytic subunit alpha isoform; assay: Inhibition of PI3Kalpha (unknown origin) at 1 uM after 1 hr by Kinase-Glo Luminescent assay
How it was run: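 Purchased PI3Kα in buffer of 50 mM HEPES pH 7.5, 3 mM MgCl2, 1 mM EDTA, 100 mM NaCl, 0.03% CHAPS, 2 mM DTT; substrate PIP2 plus ATP. Reaction 1 h at room temperature, stopped with Kinase-Glo reagent, 15 min equilibration, luminescence read. Percent inhibition from no-enzyme and DMSO controls; IC50 from four-parameter Hill fit.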

[13] = target: T2, Phosphatidylinositol 4,5-bisphosphate 3-kinase catalytic subunit beta isoform; assay: Inhibition of PI3Kbeta (unknown origin) at 1 uM after 1 hr by ADP-Glo Luminescent assay; how it was run: as §1
Target sequence in this assay (P42338 whole entry, looked up, canonical isoform): as the sequence (P42338 whole entry, canonical isoform) above

[14] = target: T3, Phosphatidylinositol 4,5-bisphosphate 3-kinase catalytic subunit gamma isoform; assay: Inhibition of PI3Kgamma (unknown origin) at 1 uM after 1 hr by ADP-Glo Luminescent assay
Target sequence in this assay (P48736 whole entry, looked up, canonical isoform): as the sequence (P48736 whole entry, canonical isoform) above

[15] = target: T5, Phosphatidylinositol 4,5-bisphosphate 3-kinase catalytic subunit delta isoform (Homo sapiens) (UniProt O00329); assay: Inhibition of PI3Kdelta (unknown origin) at 1 uM after 1 hr by ADP-Glo Luminescent assay
T5 sequence (whole entry): T4 sequence (O00329 whole entry)

[16] = Metabolic stability in simulated gastric fluid after 45 mins; assay type: ADME; details: simulated gi fluid, 0.75 h
[17] = Metabolic stability in simulated intestinal fluid after 45 mins; assay type: ADME; details: simulated gi fluid, 0.75 h
[18] = Metabolic stability in rat liver microsomes after 30 mins; assay type: ADME; details: read-out: Stability
[19] = Metabolic stability in human liver microsomes after 30 mins; assay type: ADME; details: read-out: Stability
[20] = Metabolic stability in human liver microsomes after 60 mins; assay type: ADME; details: read-out: Stability

| IC50 (cells [7]) | IC50 (cells [8]) | IC50 (MCF7 [9]) | SMILES | other results |
| --- | --- | --- | --- | --- |
| 1000 nM | 3730 nM | 360 nM | CS(=O)(=O)N1CCN(c2ccc(Nc3c(C(N)=O)cnc4ccc(-c5cnc6ccccc6c5)cc34)cc2C(F)(F)F)CC1 | – |
| 970 nM | 990 nM | 440 nM | CN1CCN(CC(=O)N2CCN(c3ccc(Nc4c(C(N)=O)cnc5ccc(-c6cnc7ccccc7c6)cc45)cc3C(F)(F)F)CC2)CC1 | – |
| 14700 nM | 7080 nM | 2690 nM | Cn1nccc1-c1ccc2ncc(C(N)=O)c(Nc3ccc(N4CCN(S(C)(=O)=O)CC4)c(C(F)(F)F)c3)c2c1 | – |

Further lines, the compound ahead of its results:

| SMILES | IC50 (cells [7]) | IC50 (cells [8]) | IC50 (MCF7 [9]) | other results |
| --- | --- | --- | --- | --- |
| CC(=O)N1CCN(c2ccc(Nc3c(C(N)=O)cnc4ccc(-c5cnc6ccccc6c5)cc34)cc2C(F)(F)F)CC1 | 1290 nM | 3900 nM | 440 nM | IC50 [1]: 31 nM; IC50 [2]: 2430 nM; IC50 [3]: > 5000 nM; IC50 [4]: 939 nM; IC50 [5]: > 5000 nM; inhibition (MCF7 [6]): Active; inhibition (MCF7 [10]): Active |
| O=C(NC1CC1)c1cnc2ccc(-c3cnc4ccccc4c3)cc2c1Nc1ccc(N2CCNCC2)c(C(F)(F)F)c1 | – | – | – | IC50 [1]: > 3000 nM |
| CNC(=O)c1cnc2ccc(-c3ccc(N)nc3)cc2c1Nc1ccc(C(C)(C)C#N)cc1 | 4660 nM | 1740 nM | 490 nM | – |
| COc1ccc(-c2ccc3ncc(C(N)=O)c(Nc4ccc(C(C)(C)C#N)cc4)c3c2)cn1 | 2570 nM | 1660 nM | 1580 nM | – |
| Cn1c(=O)n(-c2ccc(C(C)(C)C#N)cc2)c2c3cc(-c4cnc5ccccc5c4)ccc3ncc21 [DACTOLISIB] | 200 nM | 210 nM | 50 nM | – |
| CCC(=O)N1CCN(c2ccc(Nc3c(C(N)=O)cnc4ccc(-c5ccc(N)nc5)cc34)cc2C(F)(F)F)CC1 | 2400 nM | 1460 nM | 570 nM | – |
| Cn1nccc1-c1ccc2ncc(C(N)=O)c(Nc3ccc(C(C)(C)C#N)cc3)c2c1 | 17300 nM | > 50000 nM | 1250 nM | – |
| CO[C@H]1C[C@@H]2CC[C@@H](C)[C@@](O)(O2)C(=O)C(=O)N2CCCC[C@H]2C(=O)O[C@H]([C@H](C)C[C@@H]2CC[C@@H](O)[C@H](OC)C2)CC(=O)[C@H](C)/C=C(\C)[C@@H](O)[C@@H](OC)C(=O)[C@H](C)C[C@H](C)/C=C/C=C/C=C/1C | – | – | – | inhibition (MCF7 [11]): inactive; inhibition (mTORC1 (Homo sapiens)): Active |
| NC(=O)c1cnc2ccc(-c3cnc4ccccc4c3)cc2c1Nc1cccc(C(F)(F)F)c1 | 3170 nM | 6390 nM | 600 nM | – |
| CC(C)(C#N)c1ccc(Nc2c(C(N)=O)cnc3ccc(-c4ccc(N)nc4)cc23)cc1 | 670 nM | 830 nM | 520 nM | – |
| COc1ccc(-c2ccc3ncc(C(N)=O)c(Nc4ccc(N5CCNCC5)c(C(F)(F)F)c4)c3c2)cn1 | 2050 nM | 990 nM | 780 nM | – |
| Cl.NC(=O)c1cnc2ccc(-c3cnc4ccccc4c3)cc2c1Nc1ccc(N2CCNCC2)c(C(F)(F)F)c1 | 460 nM | 610 nM | 240 nM | inhibition [12]: 32.3%; inhibition [13]: 1%; inhibition [14]: 6.7%; inhibition [15]: 16.7%; Stability [16]: Stable; Stability [17]: Stable; remaining at 0.5 h [18]: 50%; remaining at 0.5 h [19]: 80%; remaining at 1 h [20]: 73% |
| NC(=O)c1cnc2ccc(-c3ccc(N)nc3)cc2c1Nc1cccc(C(F)(F)F)c1 | 1830 nM | 1080 nM | 410 nM | – |
| CNC(=O)c1cnc2ccc(-c3cnc4ccccc4c3)cc2c1Nc1ccc(C(C)(C)C#N)cc1 | 8730 nM | 7120 nM | 1300 nM | – |
| CC(C)(C#N)c1ccc(Nc2c(C(N)=O)cnc3ccc(-c4cnc5ccccc5c4)cc23)cc1 | 4560 nM | 2820 nM | 950 nM | IC50 [1]: 33 nM; inhibition [12]: 26.9%; inhibition [13]: 10.3%; inhibition [14]: -2.4% |
